High-throughput results: PubChem BioAssay, several laboratories
NPY-Y2 PAM-ag = NPY-Y2 potentiators or agonists, primary screen, cell-based | Neuropeptide Y receptor type 2 (Homo sapiens), P49146 | cells expressing NPY-Y2, potentiator/agonist read-out | activation, % at 3.6 µM | hit rate 0.45% among 220,000; in the data active = activation above about 27%;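 note: cells stimulated with NPY near EC25 plus isoproterenol at EC100; 0% = vehicle plus submaximal agonist and 100% = vehicle plus saturating agonist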
WT yeast gro inh = growth inhibition of WT strain, primary screen, mitochondrial fusion inhibitor project, WT and mutant strains, chemical genetic; mitochondrial fusion phenotypic screen; inhibition, % at 10 µM; hit rate 2.1% among 190,000; in the data active = inhibition above about 58%; tested in S. cerevisiae
RAM network inh = inhibitors of the yeast RAM network, primary screen, dse1pr::URA3 reporter, 5-FOA selection; inhibition, % at 50 µM; hit rate 1.8% among 190,000; AID 868, 2007; S. cerevisiae dse1pr::URA3 reporter, 5-FOA growth OD615, 2 d; analog-sensitive cbk1-as2 kinase mutant strain;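 active = inhibition above a set limit, 3 SD over mean compound inhibition, cut at about 8.4% in these data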;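 note: 0% = DMSO-only wells with no growth and 100% = 10 µM 1-NA-PP1 full growth; inhibition rescues growth on 5-FOA so higher OD means more RAM inhibition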
NPY Y1 blocker = NPY-Y1 receptor antagonists, primary screen, cell-based; hit rate 1% among 200,000; Neuropeptide Y receptor type 1 (Homo sapiens), P25929; inhibition, % at 3.6 µM; HEK293-CNG Y1 cells, membrane potential fluorescence; NPY at EC95, then isoproterenol;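 active = inhibition above the campaign mean inhibition of all tested compounds plus 3 SD, cut at about 20% in these data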;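 note: 0% = DMSO wells given NPY plus isoproterenol and 100% = isoproterenol alone without NPY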
Target sequence (P25929 whole entry, looked up): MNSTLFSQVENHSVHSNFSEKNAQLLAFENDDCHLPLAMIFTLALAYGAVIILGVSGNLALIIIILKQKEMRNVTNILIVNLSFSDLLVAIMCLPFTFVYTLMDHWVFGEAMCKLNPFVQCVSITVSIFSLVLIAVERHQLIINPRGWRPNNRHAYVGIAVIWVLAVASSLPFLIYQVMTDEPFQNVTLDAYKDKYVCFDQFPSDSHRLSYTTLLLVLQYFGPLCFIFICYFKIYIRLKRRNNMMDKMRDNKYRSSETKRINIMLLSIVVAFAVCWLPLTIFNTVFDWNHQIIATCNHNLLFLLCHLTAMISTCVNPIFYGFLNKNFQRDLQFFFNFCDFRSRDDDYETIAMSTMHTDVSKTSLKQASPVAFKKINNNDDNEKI
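Assay system: HEK293 cells with Y1 receptor plus CNG channel | Probe or stimulus: NPY (25 nM), isoproterenol (1 µM), Ro 20-1724 (25 µM) | Timing: Compound incubation 1 h at room temperature, readout 45 min post-stimulation | Measured by: Membrane-potential fluorescent dye readout | Benchmarks: High control isoproterenol alone, low control NPY with isoproterenol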
NPY1 pot ag = NPY-Y1 receptor potentiators or agonists, primary screen, cell-based; Neuropeptide Y receptor type 1 (Homo sapiens), P25929; NPY-Y1 expressing cells, potentiator/agonist activation; activation, % at 3.6 µM; hit rate 0.37% among 220,000; AID 1304, 2008; in the data active = activation above about 33%, passing the limit was not always enough;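 note: cells stimulated with NPY at EC10 then isoproterenol at EC100; 0% = low agonist plus stimulus and 100% = saturating agonist plus stimulus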
NPY Y2 blocker = NPY-Y2 receptor antagonists, primary screen, cell-based; hit rate 0.99% among 140,000; inhibition, % at 2.7 µM; NPY-Y2 expressing cells, antagonist mode; Neuropeptide Y receptor type 2 (Homo sapiens), P49146; in the data active = inhibition above about 17%;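 note: 0% = vehicle with agonist challenge and 100% = reference antagonist with challenge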
Numbers without * were called inactive; x = no result shown. This is a sample that favours compounds with a hit; in the whole collection about 4.9% have one here.

SMILES	NPY-Y2 PAM-ag	WT yeast gro inh	RAM network inh	NPY Y1 blocker	NPY1 pot ag	NPY Y2 blocker
O=Nc1c(O)n(Cc2cccc(Cl)c2)c2ccccc12	-1	67*	-2	9	0	3
CCOC(=O)C1CCN(c2ncnc3c2oc2ccc(Cl)cc23)CC1	-20	62	0	18	-61	19*
N#CC(C#N)=c1ccc2c(c1)N1C3=C(CCCC3)CC3CCCCC31N=2 (configuration not stated)	-6	73*	7	-5	15	-2
Cc1cc(N/N=C/c2ccc(O)cc2O)nc(-c2ccccc2O)n1	10	11	10*	-7	16	-6
COCCn1c(SCC(=O)c2[nH]c(C)c(C(C)=O)c2C)nc2ccccc21	-18	x	0	8	-17	4
Cc1ccc2c(c1)N(CC(=O)OC(CC(C)C)C(=O)NC1CCCC1)C(=O)CO2 (configuration not stated)	-14	10	8.7*	33*	-24	21*
CCCCc1nc(SCC(=O)Nc2cc(C)on2)n[nH]1	-3	-3	3	9	7	0
COc1ccc(C2CC(c3ccc4ccccc4c3)=NN2C(=O)COC(=O)C2CCC(=O)N2)cc1 (configuration not stated)	-15	14	3	1	3	x
O=C(CCC(=O)OCC(=O)c1ccc(Br)cc1)Nc1cccc2cccnc12	-15	19	4	-2	-17	5
CCOC(=O)C(=Cc1ccc(Br)cc1)C(=O)OCC	-70	x	x	x	-36	x
Cc1cccc(C)c1NC(=O)C1(N(Cc2ccco2)C(=O)c2ccccn2)CCCC1	-3	-14	-2	10	-18	5
CCn1c2ccccc2c2cc(NC(=O)COc3ccccc3OC)ccc21	-13	-13	9.6*	3	-44	7
CCOC(=O)c1cc2c(ccn2C)n1Cc1cc(C)ccc1C	-1	67*	3	1	4	3
Cc1ccc(C(C(=O)NC2CCCCC2)N(CC2CCCO2)C(=O)CNC(=O)c2cccs2)cc1 (configuration not stated)	-14	4	8.9*	7	9	-1
Cc1cc(Br)ccc1SCC(=O)OC/C(O)=C(\C#N)c1nc2ccccc2[nH]1	-18	x	x	x	-8	x
COc1cc(S(=O)(=O)N(CCc2ccccc2)Cc2cccs2)ccc1-n1cnnn1	8	-12	9.1*	7	0	4
CCN(CC)CCOC(=O)c1ccc(NC(=O)c2cn(-c3ccccc3)nc2-c2cccs2)cc1	-15	90*	2	6	8	x
Cc1ccc(C)c(SCC(=O)Nc2nnc(-c3ccccc3)o2)c1	17	73*	5	-3	-10	2
O=C(Nc1ccc2c(c1)OCCO2)c1cc(-c2ccccn2)nc2ccc(Br)cc12	-9	2	2	12	-3	x
O=C(Cc1ccc(Cl)cc1)NNC(=O)c1cnccn1	-2	16	2	-1	-11	0
CS(=O)(=O)NCCCNc1ccc(C(F)(F)F)cc1[N+](=O)[O-]	-25	x	x	x	-14	x
Cc1oc(-c2cccs2)nc1CN1CCC(c2ccccc2)CC1	-21	16	0	3	-16	x
C=CCn1c(=O)c(C(=O)NCCc2ccccc2)c(O)c2ccccc21	-4	-9	10*	6	-9	8
COc1ccc(OC)c(-c2csc3nnc(SCC(=O)Nc4ccc(NC(C)=O)cc4)n23)c1	9	-8	2	-6	17	-1
N#C/C(=C\C=C\c1ccccc1)C(=O)Nc1ccccc1	-3	18	2	0	-17	7
SMILES	NPY-Y2 PAM-ag	WT yeast gro inh	RAM network inh	NPY Y1 blocker	NPY1 pot ag	NPY Y2 blocker
CCOC(=O)c1sc(NC(=O)C2CC=CCC2C(=O)O)nc1C (configuration not stated)	17	-18	6	1	13	3
COc1ccc(-c2noc(CCC(=O)Nc3cc(Cl)c(OC)cc3OC)n2)cc1	-16	21	3	0	6	1
CCc1ccc(-n2c(SCC(=O)Nc3cccc(S(=O)(=O)NC4=NCCCCC4)c3)nc3ccccc3c2=O)cc1	-3	-8	5	3	2	-2
CC1CN(c2cc(-c3ccccc3)c3ccccc3n2)CC(C)O1 (configuration not stated)	-10	76*	2	10	-19	5
Nc1nc(CN2CCCCCC2)nc(Nc2ccccc2)n1	-2	-11	1	-1	-12	-3
O=C(Cc1ccc(Cl)cc1)N/N=C/c1c(Cl)cccc1Cl	8	20	2	6	7	9
Cc1nc(-c2cccc(NS(=O)(=O)c3cccc4ccccc34)c2)cs1	-5	62*	5	1	14	14
COc1cc(/C=C/C(=O)Nc2ccc3[nH]c(=O)[nH]c3c2)cc(OC)c1OC	16	2	-1	6	10	x
CCN(CC)S(=O)(=O)c1ccc(Oc2ccccc2OC)cc1	9	x	x	x	8	x
c1ccc(-c2noc(-c3ccc4ccccc4c3)n2)nc1	-13	2	3	-3	3	2
c1ccc(-c2noc(-c3ccc4c(c3)OCO4)n2)nc1	-5	64*	2	0	-2	-1
Cc1ccc(-c2csc3ncnc(SCc4ccc(C(=O)O)cc4)c23)cc1	18	59*	2	-6	14	x
COC(=O)c1sc(S(=O)(=O)NCCCN(C)C)c(C(=O)OC)c1C	2	x	0	3	4	x
COc1ccc2ccc3c(c2c1)N=CC1(O3)N(C)c2ccccc2C1(C)C (configuration not stated)	7	78*	1	-11	-6	-2
Cc1cc(OC(=O)c2ccco2)c(Sc2ccccc2[N+](=O)[O-])c(=O)o1	-1	-10	1	5	13	x
O=C(Cn1nc(-c2ccccc2)ccc1=O)Nc1ccc(N2CCN(C(=O)c3ccccc3)CC2)cc1	33*	2	2	-12	32	-7
O=C(OCc1nnc(-c2ccccc2)o1)c1ccccc1	-13	7	0	-1	12	x
CCOc1ccc(OCC)c(NC(=O)CN2CCN(c3cc(C)ccc3C)CC2)c1	-13	17	8.7*	0	-20	-1
Cc1ccc(/C=C2\SC(=S)N(CCCC(=O)Nc3nccs3)C2=O)cc1	-8	7	5	4	21	3
Cc1ccc(-c2csc(NC(=O)CSc3nc4ccccc4c(=O)n3CCCN(C)C)n2)cc1	-15	82*	-1	18	-50	x
